Reference: ChEMBL document CHEMBL3739318, “Orally Bioavailable Metal Chelators and Radical Scavengers: Multifunctional Antioxidants for the Coadjutant Treatment of Neurodegenerative Diseases” (J Med Chem, 2015)
Calls of active or inactive are those of the source. The calls are words filed in the database; no cut-off is given here.

What was measured:
[1] = Metal chelating activity assessed as stoichiometric ratio of compound to Fe2+ ion at 0.1 to 0.5 mM of compound and metal ion mixture after 45 mins by spectrophotometric analysis; assay type: physicochemical; conditions: 0.75 h, 500 µM
In short: (§1)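 Job continuous-variation method at 23 °C. Compound dissolved in acetonitrile, then diluted to 0.1 mM stock in 1 mM acetate pH 6.5. Compound + ion at constant total 0.1–0.5 mM with varied mole fraction. After 45 min equilibration, UV absorbance scanned 210–310 nm. Stoichiometry taken from the intersection of lines. Mean ± SD, n = 3.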

[2] = Metal chelating activity assessed as stoichiometric ratio of compound to Mg2+ ion at 0.1 to 0.5 mM of compound and metal ion mixture after 45 mins by spectrophotometric analysis; assay type: physicochemical; conditions: 0.75 h, 500 µM; in short: as §1
SH-SY5Y [3] = experiment: Neuroprotective activity against Fenton reagent-induced ROS generation in human SH-SY5Y cells assessed as increase in GSH level at 1 mM after 2 hrs by DTNB method; assay type: functional, cell-based
In short: (§2)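 Cells grown in 60 or 150 mm dishes and exposed 2 h to Fenton reagent (1 mM H2O2 + 1 mM Fe2+) with or without 1 mM compound in 0.16% DMSO. Intracellular glutathione then measured. Mean ± SEM, n = 6. ANOVA.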

[4] = Drug uptake in lens of C57BL/6 mouse assessed per mg of protein at 80 mg/kg, po administered everyday for 14 days by HPLC-MS analysis; assay type: ADME, organism-based, Lens of camera-type eye; conditions: in vivo, 336 h
In short: (§3)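 C57BL/6 mice fed chow containing 0.05% compound (~80 mg/kg/day average) for 14 days. Perfused with PBS; brain, lens and neural retina homogenized in ice-cold 10 mM acetate pH 4 with internal standard. Extracted with TCA precipitation and chloroform. Analyzed by reverse-phase C18 HPLC.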

ARPE-19 [5] = experiment: Neuroprotective activity against Fenton reagent-induced ROS generation in human ARPE19 cells assessed as increase in GSH level at 1 mM after 2 hrs by DTNB method; assay type: functional, cell-based; in short: as §2
[6] = Metal chelating activity assessed as stoichiometric ratio of compound to Fe3+ ion at 0.1 to 0.5 mM of compound and metal ion mixture after 45 mins by spectrophotometric analysis; assay type: physicochemical; conditions: 0.75 h, 500 µM; in short: as §1
SH-SY5Y [7] = experiment: Cytotoxicity against human SH-SY5Y cells assessed as reduction in cell viability at 1 mM after 2 hrs by MTS assay; assay type: cell-based; conditions: 1000 µM
In short: (§4)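 ARPE-19 grown in DMEM + 4% FBS and SH-SY5Y in EMEM/F12 + 10% FBS, at 37 °C, 5% CO2. Plated at 1 × 10^4 cells/well. Exposed 2 h to 1 mM compound (0.16% DMSO) without oxidant. Viability by MTS. Mean ± SEM, n = 4, ANOVA versus blank control.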

[8] = Metal chelating activity assessed as stoichiometric ratio of compound to Cu2+ ion at 0.1 to 0.5 mM of compound and metal ion mixture after 45 mins by spectrophotometric analysis; assay type: physicochemical; conditions: 0.75 h, 500 µM; in short: as §1
ARPE-19 [9] = experiment: Neuroprotective activity against Fenton reagent-induced ROS generation-stimulated cytotoxicity in human ARPE19 cells assessed as cell viability at 1 mM after 2 hrs by MTS assay; assay type: functional, cell-based
In short: (§5)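 Cells in 96-well format exposed 2 h to Fenton reagent (1 mM H2O2 + 1 mM Fe2+) with or without 1 mM compound in 0.16% DMSO. Viability by MTS assay, normalized to untreated cells without Fenton reagent (100%). Mean ± SEM, n = 4. ANOVA.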

[10] = Cytotoxicity against human ARPE19 cells assessed as reduction in cell viability at 1 mM after 2 hrs by MTS assay; assay type: cell-based; conditions: arpe-19, 2 h, 1000 µM; in short: as §4
SH-SY5Y [11] = experiment: Neuroprotective activity against Fenton reagent-induced ROS generation-stimulated cytotoxicity in human SH-SY5Y cells assessed as cell viability at 1 mM after 2 hrs by MTS assay; assay type: functional, cell-based; in short: as §5
[12] = Metal chelating activity assessed as stoichiometric ratio of compound to Cu+ ion at 0.1 to 0.5 mM of compound and metal ion mixture after 45 mins by spectrophotometric analysis; assay type: physicochemical; conditions: 0.75 h, 500 µM; in short: as §1
[13] = Metal chelating activity assessed as stoichiometric ratio of compound to Ca2+ ion at 0.1 to 0.5 mM of compound and metal ion mixture after 45 mins by spectrophotometric analysis; assay type: physicochemical; conditions: 0.75 h, 500 µM; in short: as §1
[14] = Drug uptake in neural retina of C57BL/6 mouse assessed per mg of protein at 80 mg/kg, po administered everyday for 14 days by HPLC-MS analysis; assay type: ADME, organism-based; conditions: in vivo, 336 h; in short: as §3
[15] = Metal chelating activity assessed as stoichiometric ratio of compound to Zn2+ ion at 0.1 to 0.5 mM of compound and metal ion mixture after 45 mins by spectrophotometric analysis; assay type: physicochemical; conditions: 0.75 h, 500 µM; in short: as §1
[16] = Metal chelating activity assessed as stoichiometric ratio of compound to Mn2+ ion at 0.1 to 0.5 mM of compound and metal ion mixture after 45 mins by spectrophotometric analysis; assay type: physicochemical; conditions: 0.75 h, 500 µM; in short: as §1
ARPE-19 [17] = experiment: Neuroprotective activity against Fenton reagent-induced hydroxy radical-stimulated cytotoxicity in human ARPE19 cells assessed as cell survival at 1 to 1000 uM preincubated for 1 hr followed by Fenton reagent challenge for 2 hrs by fluorescence-based LIVE/DEAD viability/cytotoxicity assay; assay type: functional
In short: (§6)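 After a PBS wash, cells preincubated 1 h at 37 °C in serum-free medium with 1–1000 μM compound. Fenton reagent (Fe2+/H2O2, 100 μM final) then added for 2 h. Stained 15 min at 37 °C with calcein AM 8 μM and EthD-1 16 μM. Fluorescence read at 494/517 and 528/617 nm. % live cells calculated from blank-corrected single-dye controls; dead-cell control 70% ethanol. Mean ± SEM, n = 6.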

SH-SY5Y [18] = experiment: Neuroprotective activity against Fenton reagent-induced hydroxy radical-stimulated cytotoxicity in human SH-SY5Y cells assessed as cell survival at 1 to 1000 uM preincubated for 1 hr followed by Fenton reagent challenge for 2 hrs by fluorescence-based LIVE/DEAD viability/cytotoxicity assay; assay type: functional; in short: as §6
ARPE-19 [19] = experiment: Antioxidant activity in human ARPE19 cells assessed as reduction of xanthine oxidase-mediated superoxide generation preincubated for 1 hr followed by xanthine oxidase challenge for 1 hr by MitoSOX staining-based fluorescence analysis; assay type: functional, cell-based
In short: (§7)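 Cells washed with PBS, then preincubated 1 h at 37 °C in serum-free medium with 1, 10, 100 or 1000 μM compound, or SOD 25 μg/mL as reference. Xanthine oxidase added (25 mU/mL; ~100 μM superoxide) for 1 h more. After a PBS wash, cells stained with MitoSOX Red (5 μM) for 2 h. Fluorescence read at Ex/Em 510/580 nm.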

SH-SY5Y [20] = experiment: Antioxidant activity in human SH-SY5Y cells assessed as reduction of xanthine oxidase-mediated superoxide generation preincubated for 1 hr followed by xanthine oxidase challenge for 1 hr by MitoSOX staining-based fluorescence analysis; assay type: functional, cell-based; in short: as §7
Brain = experiment: Drug uptake in brain of C57BL/6 mouse assessed per mg of protein at 80 mg/kg, po administered everyday for 14 days by HPLC-MS analysis; assay type: ADME, organism-based; conditions: in vivo, 336 h; in short: as §3

Row | Compound | Ratio [1] | Ratio [2] | Activity (SH-SY5Y [3]) | Drug uptake [4] | Activity (ARPE-19 [5]) | Ratio [6] | Activity (SH-SY5Y [7]) | Ratio [8] | Activity (ARPE-19 [9]) | Activity [10] | Activity (SH-SY5Y [11]) | Ratio [12] | Ratio [13] | Drug uptake [14] | Ratio [15] | Ratio [16] | Activity (ARPE-19 [17]) | Activity (SH-SY5Y [18]) | Activity (ARPE-19 [19]) | Activity (SH-SY5Y [20]) | other results
1 | COc1nc(N2C(=O)CCCC2=O)nc(OC)c1O | 1.97 | 0 | Active | Active | Active | 1.82 | Non-toxic | 1.86 | Active | Non-toxic | Active | 1.97 | 0 | Active | 2.09 | 2.12 |  |  |  |  | 
2 | COc1nc(N2C(=O)CCC2=O)nc(OC)c1O | 2.03 | 0 | Active | Active | Active | 2.12 | Non-toxic | 2.13 | Active | Non-toxic | Active | 2.03 | 0 | Active | 2.01 | 2.22 | Dose-dependent effect | Dose-dependent effect | Dose-dependent effect | Dose-dependent effect | 
3 | COc1nc(N2C(=O)CN(S(=O)(=O)N(C)C)CC2=O)nc(OC)c1O |  |  |  | Active |  |  |  |  |  |  |  |  |  | Active |  |  |  |  |  |  | Drug uptake (Brain): 4 ng/mg
4 | O=C1CCCC(=O)N1c1ncc(O)cn1 | 1.85 | 0 | Active | Active | Active | 1.92 | Non-toxic | 1.75 | Active | Non-toxic | Active | 1.86 | 0 | Active | 1.99 | 1.91 |  |  |  |  | 
5 | Oc1c(I)cc(Cl)c2cccnc12 [CLIOQUINOL] |  |  | Active |  | Active |  | 20% |  | Active | 30% | Active |  |  |  |  |  | Dose-dependent effect | Dose-dependent effect | Dose-dependent effect | Dose-dependent effect | 
6 | O=C1CCC(=O)N1c1ncc(O)cn1 | 2.06 | 0 | Active | Active | Active | 2.01 | Non-toxic | 2.28 | Active | Non-toxic | Active | 2.01 | 0 | Active | 1.87 | 2.14 | Dose-dependent effect | Dose-dependent effect | Dose-dependent effect | Dose-dependent effect | 
7 | Cc1c(C)c2c(c(C)c1O)CCC(C)(C(=O)O)O2 (stereo unspecified) [TROLOX] |  |  | Active |  | Active |  | Non-toxic |  | Active | Non-toxic | Active |  |  |  |  |  | Dose-dependent effect | Dose-dependent effect | Dose-dependent effect | Dose-dependent effect | 
8 | CN(C)S(=O)(=O)N1CC(=O)N(c2ncc(O)cn2)C(=O)C1 |  |  | Active | Active | Active |  |  |  | Active |  | Active |  |  | Active |  |  | Dose-dependent effect | Dose-dependent effect | Dose-dependent effect | Dose-dependent effect | Drug uptake (Brain): 3 ng/mg
